Measured values: ChEMBL document CHEMBL2346532, “Design, synthesis and potent cytotoxic activity of novel podophyllotoxin derivatives” (Bioorg Med Chem, 2013)

Tests used:
[1] = Cytotoxicity against human KBVIN cells after 72 hrs by SRB assay; assay type: functional, cell-based
Method in brief: (§1)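 Cells seeded at 3–5 × 10³ per well in RPMI-1640 with 10% FBS containing a range of sample concentrations, exposed 72 h. Attached cells fixed in cold 50% trichloroacetic acid for 30 min, stained with 0.04% sulforhodamine B for 30 min, bound dye dissolved in 10 mM Tris base, absorbance read at 515 nm. Run in triplicate. KBvin is a vincristine-selected multidrug-resistant KB subline.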

KB [2] = assay: Cytotoxicity against human KB cells after 72 hrs by SRB assay; assay type: functional, cell-based; method in brief: as §1
A549 [3] = assay: Cytotoxicity against human A549 cells after 72 hrs by SRB assay; assay type: functional, cell-based; conditions: A549, 72 h; method in brief: as §1
DU-145 [4] = assay: Cytotoxicity against human DU145 cells after 72 hrs by SRB assay; assay type: functional, cell-based; conditions: DU-145, 72 h; method in brief: as §1
[5] = Ratio of etoposide IC50 to compound IC50 for human KBVIN cells; assay type: functional
DU-145 [6] = assay: Ratio of etoposide IC50 to compound IC50 for human DU145 cells; assay type: functional
A549 [7] = assay: Ratio of etoposide IC50 to compound IC50 for human A549 cells; assay type: functional
KB [8] = assay: Ratio of etoposide IC50 to compound IC50 for human KB cells; assay type: functional

Compound	IC50 [1]	IC50 (KB [2])	IC50 (A549 [3])	IC50 (DU-145 [4])	Ratio IC50 [5]	Ratio IC50 (DU-145 [6])	Ratio IC50 (A549 [7])	Ratio IC50 (KB [8])
COc1cc([C@@H]2c3cc4c(cc3[C@@H](NC(=S)NC(=O)c3cccnc3)[C@H]3COC(=O)[C@H]23)OCO4)cc(OC)c1OC	16.8 µM	14.2 µM	15.5 µM	11.4 µM				
COc1cc([C@@H]2c3cc4c(cc3[C@@H](NC(=S)NC(=O)c3ccc(C)cc3)[C@H]3COC(=O)[C@H]23)OCO4)cc(OC)c1OC	12.2 µM	10.5 µM	11.3 µM	10.5 µM				
COc1cc([C@@H]2c3cc4c(cc3[C@@H](NC(=S)NC(=O)c3cncc(Br)c3)[C@H]3COC(=O)[C@H]23)OCO4)cc(OC)c1OC	> 20 µM	> 20 µM	> 20 µM	> 20 µM				
COc1cc([C@@H]2c3cc4c(cc3[C@@H](NC(=S)NC(=O)c3cccs3)[C@H]3COC(=O)[C@H]23)OCO4)cc(OC)c1OC	12.5 µM	11.6 µM	12.3 µM	11.2 µM				
COc1cc([C@@H]2c3cc4c(cc3[C@@H](NC(=S)NC(=O)c3ccc(Cl)cc3)[C@H]3COC(=O)[C@H]23)OCO4)cc(OC)c1O	> 20 µM	> 20 µM	> 20 µM	> 20 µM				
COc1cc([C@@H]2c3cc4c(cc3[C@@H](NC(=S)NC(=O)c3ccccc3)[C@H]3COC(=O)[C@H]23)OCO4)cc(OC)c1OC	0.81 µM	0.9 µM	1.13 µM	0.97 µM	20	20	20	20
COc1cc([C@@H]2c3cc4c(cc3[C@@H](NC(=S)NC(=O)c3ccc5ccccc5c3)[C@H]3COC(=O)[C@H]23)OCO4)cc(OC)c1O	10.3 µM	7.23 µM	11.8 µM	6.55 µM				
COc1cc([C@@H]2c3cc4c(cc3[C@@H](NC(=S)NC(=O)C3CCCCC3)[C@H]3COC(=O)[C@H]23)OCO4)cc(OC)c1OC	0.098 µM	0.32 µM	0.19 µM	0.17 µM	20	20	20	20
COc1cc([C@@H]2c3cc4c(cc3[C@@H](NC(=S)NC(=O)c3ccc(Cl)cc3)[C@H]3COC(=O)[C@H]23)OCO4)cc(OC)c1OC	2.01 µM	1.2 µM	1.62 µM	1.16 µM				
COc1cc([C@@H]2c3cc4c(cc3[C@@H](NC(=S)NC(=O)c3ccc5ccccc5c3)[C@H]3COC(=O)[C@H]23)OCO4)cc(OC)c1OC	0.13 µM	0.12 µM	0.11 µM	0.099 µM	20	20	20	20
COc1cc([C@@H]2c3cc4c(cc3[C@@H](NC(=S)NC(=O)c3ccc([N+](=O)[O-])cc3)[C@H]3COC(=O)[C@H]23)OCO4)cc(OC)c1OC	1.65 µM	1.33 µM	2.06 µM	1.57 µM				
COc1cc([C@@H]2c3cc4c(cc3[C@@H](NC(=S)NC(=O)c3ccco3)[C@H]3COC(=O)[C@H]23)OCO4)cc(OC)c1OC	> 20 µM	> 20 µM	> 20 µM	> 20 µM				
COc1cc([C@@H]2c3cc4c(cc3[C@@H](NC(=S)NC(=O)c3cccs3)[C@H]3COC(=O)[C@H]23)OCO4)cc(OC)c1O	9.24 µM	8.4 µM	9.82 µM	7.34 µM				
COc1cc([C@@H]2c3cc4c(cc3[C@@H](NC(=S)NC(=O)c3ccco3)[C@H]3COC(=O)[C@H]23)OCO4)cc(OC)c1O	9.46 µM	8.74 µM	13.7 µM	8.49 µM				
COc1cc([C@@H]2c3cc4c(cc3[C@@H](NC(=S)NC(=O)c3ccc(F)cc3)[C@H]3COC(=O)[C@H]23)OCO4)cc(OC)c1OC	1.38 µM	1.44 µM	1.37 µM	1.15 µM				
COc1cc([C@@H]2c3cc4c(cc3[C@@H](NC(=S)NC(=O)c3ccccc3)[C@H]3COC(=O)[C@H]23)OCO4)cc(OC)c1O	9.93 µM	8.96 µM	12 µM	9.88 µM				
COc1cc([C@@H]2c3cc4c(cc3[C@@H](O[C@@H]3O[C@@H]5CO[C@@H](C)O[C@H]5[C@H](O)[C@H]3O)[C@H]3COC(=O)[C@H]23)OCO4)cc(OC)c1O [ETOPOSIDE]	> 20 µM	3.88 µM	2.58 µM	2.03 µM				
COc1cc([C@@H]2c3cc4c(cc3[C@@H](NC(=S)NC(=O)c3cccc([N+](=O)[O-])c3)[C@H]3COC(=O)[C@H]23)OCO4)cc(OC)c1OC	9.86 µM	9.27 µM	10.3 µM	9.82 µM				
COc1cc([C@@H]2c3cc4c(cc3[C@@H](NC(=S)NC(=O)c3cccnc3Cl)[C@H]3COC(=O)[C@H]23)OCO4)cc(OC)c1OC	> 20 µM	> 20 µM	> 20 µM	> 20 µM				
COc1cc([C@@H]2c3cc4c(cc3[C@@H](NC(=S)NC(C)=O)[C@H]3COC(=O)[C@H]23)OCO4)cc(OC)c1OC	13.6 µM	13.4 µM	13.1 µM	12.3 µM				
COc1cc([C@@H]2c3cc4c(cc3[C@@H](NC(=S)NC(=O)c3cnccc3Cl)[C@H]3COC(=O)[C@H]23)OCO4)cc(OC)c1OC	> 20 µM	> 20 µM	> 20 µM	> 20 µM				
